# From article PMC10841594 (Cell chemical biology, 2023)
# Tests used:
# [1] = test system: ferroportin; assay: Immunohistochemical staining for ferroportin; type: in vivo, mouse; conditions: for ferroportin staining in liver vs untreated controls: livers of the mice imaged with FeAL-1
# How it was run: (§1)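 Tissues fixed in 4% paraformaldehyde, paraffin-embedded and cut into 4-µm sections. Liver, heart and tumor sections stained with anti-4-HNE (1:500) or anti-ferroportin (1:500). Liver and heart came from imaged mice: untreated, hepcidin 50 µg/mouse/day for 3 days, or doxorubicin 10 mg/kg IP once 5 days prior. Staining intensity quantified by IHC Profiler in ImageJ (liver/heart n=3 per condition).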
# [2] = test system: 4-hydroxynonenal (4-HNE); assay: Immunohistochemical staining for 4-HNE; type: in vivo, mouse
# How it was run: as §1
# [3] = test system: non-heme iron; conditions: DOX-treated mice, ex vivo methodology ref 16; cited from earlier work
# [4] = test system: luciferase-expressing PDA and colon cancer cell lines; assay: Cellular bioluminescence assays with FAC, BPY or hepcidin pre-treatment; type: cell-based
# How it was run: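 Cells stably expressing firefly/Renilla luciferase (lentiviral, puromycin-selected) in DMEM with 10% FBS, plated to reach 75% confluence and assayed two days after plating. Serum-free DMEM with FAC for 60 min at 37 °C, optionally BPY for 30 min. Hepcidin-25 (1, 2, 4 µg/mL) given 16 h beforehand. Probe at 75 µM in Ca/Mg-free HBSS for 25 min, IVIS imaging at 30 min. D-luciferin (25 µM, 5 min) control.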
# [5] = test system: MIA PaCa-2 tumors; assay: Dual-reporter orthotopic PDA xenograft imaging with FeAL-1; type: in vivo, mouse
# [6] = test system: SW1990 tumors; assay: as above; type: in vivo, mouse
# [7] = test system: FC1245 tumors; assay: as above; type: in vivo, mouse
# [8] = Cell-free metal selectivity assay; type: biochemical
# [9] = Storage stability of FeAL-1 powder; type: physicochemical; conditions: stored as a powder at −20 °C under argon
# [10] = UPLC-MS Fe2+-fragmentation assay
# How it was run: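 Test compound at 40 µM final in 50 mM Tris-HCl pH 7.4/DMSO (9:1) with sodium ascorbate and ascorbic acid, each 2 mM final. Held 1 min at 37 °C, then sampled as the hemin-free control. Hemin added to 400 µM final and the mixture stirred at 37 °C. Aliquots taken at set time points over 62 min and analysed by UPLC-MS with UV at 303 nm.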
# [11] = test system: MiaPaca2-luc cells; assay: Cellular assay comparing FeAL-1 and ICL-1 response; type: cell-based, human; conditions: 20 μM probe, FAC 2 hours, imaged after 15 min
# [12] = test system: SW-1990-luc cells; assay: Cellular assay comparing FeAL-1 and ICL-1 response; type: cell-based, human; conditions: 20 μM probe, FAC 2 hours, imaged after 15 min
# [13] = Pharmacokinetic study, plasma LC-MS/MS; type: in vivo, C57BL6 mice; conditions: C57BL/6, mouse, ip, 20 mg/kg
# How it was run: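 Healthy C57BL/6 mice received a single IP dose at 20 mg/kg (2.5 mL/kg; 15 mice per group). Composite plasma sampling, n=3 per timepoint: orbital bleed under isoflurane at 5, 10, 15, 30 and 45 min, then terminal vena cava bleed under CO2 at 1, 2, 3, 4 and 7 h. Blood collected into EDTA and centrifuged to plasma.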
# [14] = hepcidin 50 μg/mouse for three days
# [15] = untreated tumor-bearing mice, FeAL-1 36 mg/kg IP
compound,measurement,setting,value
"COc1cccc2c1C(=O)c1c(O)c3c(c(O)c1C2=O)C[C@@](O)(C(=O)CO)C[C@@H]3O[C@H]1C[C@H](N)[C@H](O)[C@H](C)O1 [DOX, doxorubicin]",ferroportin staining in liver vs untreated controls,[1],reduced ferroportin staining
same,4-HNE staining in heart tissue vs untreated controls,[2],increased 4-HNE staining
same,4-HNE staining in liver vs control group,[2],increased staining for 4-HNE
same,"elevation of non-heme iron in liver, spleen, kidneys and blood",[3],≤ 2 fold
"hepcidin: hepatic peptide hormone, negative regulator of the iron export protein ferroportin",effect of hepcidin pre-treatment on FeAL-1 signal,"[4]; hepcidin 1, 2 and 4 μg/mL, 16 hours, FeAL-1 75 μM",corresponding increase in FeAL-1 signal across all cell lines
same,FeAL-1 Fluc/Rluc response after hepcidin pre-treatment,[5]; [14],~ 5
same,"FeAL-1 Fluc/Rluc response, hepcidin-treated vs untreated controls",[5]; [14],2–3 fold
same,FeAL-1 Fluc/Rluc response after hepcidin pre-treatment,[6]; [14],~ 5
same,"FeAL-1 Fluc/Rluc response, hepcidin-treated vs untreated controls",[6]; [14],2–3 fold
same,effect of hepcidin treatment on tumor LIP,[7]; [14],measurably increased LIP in FC1245 tumors
same,tumoral ferroportin expression vs untreated control animal,"[1]; FC1245 tumors, single comparison",decreased tumoral ferroportin expression
same,ferroportin staining in liver vs untreated controls,[1],reduced ferroportin staining
same,"4-HNE staining of tumors, treated vs untreated controls",[2]; FC1245 tumors,not significantly different
same,4-HNE staining in heart tissue vs untreated controls,[2],"but not hepcidin-treated mice, showed increased 4-HNE staining"
same,4-HNE staining in liver vs control group,[2],increased staining for 4-HNE
O=C(O)[C@H]1CSC(c2nc3ccc(O)cc3s2)=N1 [D-luciferin],luminescent response of D-luciferin with increasing Fe^2+,"[8]; control experiment, D-luciferin instead of FeAL-1",not affected by increasing concentrations of Fe^2+
"CN(CCN(C)C(=O)O[C@@H]1CCC[C@]2(C1)OOC1(O2)C2CC3CC(C2)CC1C3)C(=O)Oc1ccc2nc(C3=N[C@@H](C(=O)O)CS3)sc2c1 (stereo partly drawn) [FeAL-1, (S)-2-(6-(((2-(((((R,R)-dispiro[adamantane-2,3’-[1,2,4]trioxolane-5’,1’’-cyclohexan]-3’’-yl)oxy)carbonyl)(methyl)amino)ethyl)(methyl)carbamoyl)oxy)benzo[d]thiazol-2-yl)-4,5-dihydrothiazole-4-carboxylic acid]",stability on storage,[9],stable over several months
same,stability in assay media lacking hemin,[10]; control without hemin,stable in assay media lacking hemin
same,time point by which FeAL-1 is completely consumed,"[10]; reaction media containing ferrous hemin, 37 °C",≤ 1 min
same,time point at which released D-luciferin is detected,"[10]; reaction media containing ferrous hemin, second time point",12 min
same,luminescence response with Fe^2+ as ferrous ammonium sulfate (FAS),"[8]; 2.5 μM FeAL-1, 2 hours incubation, then 10 μg/mL luciferase",robust luminescence response
same,iron-dependent luminescent response compared with ICL-1,[11],stronger iron-dependent luminescent response from FeAL-1 than from ICL-1
same,iron-dependent luminescent response compared with ICL-1,[12],stronger iron-dependent luminescent response from FeAL-1 than from ICL-1
same,bioluminescent signal in response to FAC supplementation,[4]; larger panel of cell lines,robust bioluminescent signal
same,bioluminescence response with BPY iron chelator treatment,[4]; with or without FAC,expected reduction in bioluminescence response
same,Cmax,[13],5.91 µM
same,Tmax,[13],1 h
same,normalized FeAL-1 Fluc/Rluc response,[5]; [15],~ 2.1
same,normalized luminescence signal in tumor relative to healthy liver,[5]; vs livers of non-tumor bearing mice,~ 10 fold
same,normalized FeAL-1 Fluc/Rluc response,[6]; [15],~ 1.7
same,normalized FeAL-1 Fluc/Rluc response,[7]; [15],~ 0.7
